{"source": "ChEMBL document CHEMBL3856243", "about": "“Structure-Activity Relationships and Kinetic Studies of Peptidic Antagonists of CBX Chromodomains” (J Med Chem, 2016)", "key": {"[1]": {"molecular_target": "T1, Chromobox protein homolog 2 (Homo sapiens, UniProt Q14781)", "T1 sequence (Q14781 whole entry)": "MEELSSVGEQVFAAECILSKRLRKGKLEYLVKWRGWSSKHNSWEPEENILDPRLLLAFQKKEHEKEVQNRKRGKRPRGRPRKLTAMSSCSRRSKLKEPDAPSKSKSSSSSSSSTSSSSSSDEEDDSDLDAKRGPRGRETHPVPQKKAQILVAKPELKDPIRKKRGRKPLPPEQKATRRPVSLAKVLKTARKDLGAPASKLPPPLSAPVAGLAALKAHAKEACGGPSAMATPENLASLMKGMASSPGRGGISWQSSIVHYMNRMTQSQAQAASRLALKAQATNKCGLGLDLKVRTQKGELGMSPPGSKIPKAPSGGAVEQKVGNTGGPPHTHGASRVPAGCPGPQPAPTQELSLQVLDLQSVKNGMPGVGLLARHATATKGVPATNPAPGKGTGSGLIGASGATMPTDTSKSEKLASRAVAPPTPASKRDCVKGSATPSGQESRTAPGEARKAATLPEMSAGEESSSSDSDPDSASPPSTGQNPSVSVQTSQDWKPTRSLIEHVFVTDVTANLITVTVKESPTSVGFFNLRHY", "assay": "Binding affinity to human N-terminal his-tagged CBX2 chromodomain (9 to 66 residues) expressed in Escherichia coli Rosetta BL21(DE3)pLysS by ITC method"}, "[2]": {"molecular_target": "T2, Chromobox protein homolog 6 (Homo sapiens, UniProt O95503)", "T2 sequence (O95503 whole entry)": "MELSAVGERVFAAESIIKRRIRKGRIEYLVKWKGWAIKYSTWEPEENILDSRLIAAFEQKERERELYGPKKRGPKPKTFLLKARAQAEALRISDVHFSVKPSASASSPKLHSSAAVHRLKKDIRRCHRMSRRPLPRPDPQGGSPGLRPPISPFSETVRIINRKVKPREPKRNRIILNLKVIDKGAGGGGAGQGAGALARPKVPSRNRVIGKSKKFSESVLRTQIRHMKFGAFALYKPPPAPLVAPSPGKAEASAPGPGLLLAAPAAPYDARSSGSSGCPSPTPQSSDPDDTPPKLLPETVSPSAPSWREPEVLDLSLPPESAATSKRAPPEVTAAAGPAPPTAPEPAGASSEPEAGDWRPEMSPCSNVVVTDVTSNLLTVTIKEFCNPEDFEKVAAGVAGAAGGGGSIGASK", "assay": "Binding affinity to human N-terminal his-tagged CBX6 chromodomain (8 to 65 residues) expressed in Escherichia coli Rosetta BL21(DE3)pLysS by ITC method"}, "[3]": {"molecular_target": "T3, Testis-specific chromodomain protein Y 1 (Homo sapiens, UniProt Q9Y6F8)", "T3 sequence (Q9Y6F8 whole entry)": "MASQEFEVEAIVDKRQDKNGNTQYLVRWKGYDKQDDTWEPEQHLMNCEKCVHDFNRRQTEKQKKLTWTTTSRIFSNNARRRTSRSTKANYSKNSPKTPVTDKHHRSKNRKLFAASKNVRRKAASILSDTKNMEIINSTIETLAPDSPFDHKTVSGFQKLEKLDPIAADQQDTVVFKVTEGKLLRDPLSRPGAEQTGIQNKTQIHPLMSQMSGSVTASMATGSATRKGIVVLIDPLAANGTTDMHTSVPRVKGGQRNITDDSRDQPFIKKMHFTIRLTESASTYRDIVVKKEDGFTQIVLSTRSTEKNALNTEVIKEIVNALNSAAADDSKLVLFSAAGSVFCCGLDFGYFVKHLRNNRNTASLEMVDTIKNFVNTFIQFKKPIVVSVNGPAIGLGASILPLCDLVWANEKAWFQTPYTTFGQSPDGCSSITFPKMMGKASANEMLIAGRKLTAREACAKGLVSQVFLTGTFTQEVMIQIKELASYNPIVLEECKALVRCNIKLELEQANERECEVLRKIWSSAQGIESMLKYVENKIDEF", "assay": "Binding affinity to human N-terminal GST-tagged CDY1 chromodomain (1 to 101 residues) expressed in Escherichia coli Rosetta BL21(DE3)pLysS by ITC method"}, "[4]": {"molecular_target": "T4, Chromodomain Y-like protein (Homo sapiens, UniProt Q9Y232)", "T4 sequence (Q9Y232 whole entry)": "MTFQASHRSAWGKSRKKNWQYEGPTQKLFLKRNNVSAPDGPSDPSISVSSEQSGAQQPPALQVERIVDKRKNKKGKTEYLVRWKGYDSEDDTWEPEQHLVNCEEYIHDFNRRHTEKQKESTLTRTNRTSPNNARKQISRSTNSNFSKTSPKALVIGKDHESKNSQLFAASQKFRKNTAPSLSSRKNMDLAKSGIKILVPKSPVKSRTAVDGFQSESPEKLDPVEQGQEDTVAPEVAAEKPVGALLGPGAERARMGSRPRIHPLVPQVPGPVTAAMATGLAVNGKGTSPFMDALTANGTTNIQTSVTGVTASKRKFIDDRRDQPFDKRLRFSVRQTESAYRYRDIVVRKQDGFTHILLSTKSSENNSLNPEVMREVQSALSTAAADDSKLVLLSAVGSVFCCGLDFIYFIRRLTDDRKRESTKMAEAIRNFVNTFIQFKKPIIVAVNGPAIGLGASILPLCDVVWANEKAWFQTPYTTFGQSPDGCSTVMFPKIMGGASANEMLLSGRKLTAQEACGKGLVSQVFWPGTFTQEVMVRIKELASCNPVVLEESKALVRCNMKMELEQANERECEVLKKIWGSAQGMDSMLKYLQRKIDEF", "assay": "Binding affinity to human N-terminal GST-tagged CDYL1b chromodomain (1 to 78 residues) expressed in Escherichia coli Rosetta BL21(DE3)pLysS by ITC method"}, "[5]": {"molecular_target": "T5, Chromodomain Y-like protein 2 (Homo sapiens, UniProt Q8N8U2)", "T5 sequence (Q8N8U2 whole entry)": "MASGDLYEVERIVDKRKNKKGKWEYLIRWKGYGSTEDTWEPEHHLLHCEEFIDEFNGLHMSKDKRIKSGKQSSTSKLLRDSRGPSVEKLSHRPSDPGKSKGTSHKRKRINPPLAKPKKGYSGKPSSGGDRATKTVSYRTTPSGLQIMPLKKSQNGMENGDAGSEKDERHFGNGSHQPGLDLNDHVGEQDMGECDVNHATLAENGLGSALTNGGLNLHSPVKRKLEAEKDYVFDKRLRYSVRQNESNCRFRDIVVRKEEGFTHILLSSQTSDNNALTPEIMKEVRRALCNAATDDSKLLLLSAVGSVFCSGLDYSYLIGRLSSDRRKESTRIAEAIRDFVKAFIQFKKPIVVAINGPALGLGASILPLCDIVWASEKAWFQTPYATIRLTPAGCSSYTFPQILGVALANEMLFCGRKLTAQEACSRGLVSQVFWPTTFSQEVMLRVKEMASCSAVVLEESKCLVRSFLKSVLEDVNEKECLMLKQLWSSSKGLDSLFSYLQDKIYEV"}, "PC-3": {"test_system": "PC-3", "assay": "Antiproliferative activity against human PC3 cells assessed as reduction in cell count at 30 uM measured after 72 hrs by DAPI-staining based microscopic method", "assay_type": "functional", "how_it_was_run": "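PC3 cells seeded at 400/well, adhered overnight, then given DMEM + 10% FBS with 30 µM compound or DMSO for 72 h; fixed in ice-cold methanol, rehydrated in PBS, nuclei stained with DAPI (0.05 µg/ml) and counted by high content microscopy; counts normalized to DMSO control (n ≥ 4).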"}, "[6]": {"molecular_target": "Chromobox protein homolog 5 (Homo sapiens, UniProt P45973)", "sequence (P45973 whole entry)": "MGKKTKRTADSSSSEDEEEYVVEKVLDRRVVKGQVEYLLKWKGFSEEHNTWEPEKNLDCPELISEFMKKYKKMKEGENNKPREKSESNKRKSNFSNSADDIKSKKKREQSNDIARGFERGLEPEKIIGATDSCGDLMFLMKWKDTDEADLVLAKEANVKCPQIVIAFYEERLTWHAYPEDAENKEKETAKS", "assay": "Binding affinity to CBX5 chromodomain (unknown origin) by ITC method"}, "[7]": {"molecular_target": "Chromobox protein homolog 3 (Homo sapiens, UniProt Q13185)", "sequence (Q13185 whole entry)": "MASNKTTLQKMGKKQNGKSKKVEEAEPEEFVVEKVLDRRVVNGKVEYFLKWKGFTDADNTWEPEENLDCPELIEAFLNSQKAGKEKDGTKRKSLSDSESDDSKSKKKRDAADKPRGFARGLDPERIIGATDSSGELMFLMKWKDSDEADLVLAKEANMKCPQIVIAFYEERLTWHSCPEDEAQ", "assay": "Binding affinity to CBX3 chromodomain (unknown origin) by ITC method"}, "[8]": {"molecular_target": "Chromobox protein homolog 1 (Homo sapiens, UniProt P83916)", "sequence (P83916 whole entry)": "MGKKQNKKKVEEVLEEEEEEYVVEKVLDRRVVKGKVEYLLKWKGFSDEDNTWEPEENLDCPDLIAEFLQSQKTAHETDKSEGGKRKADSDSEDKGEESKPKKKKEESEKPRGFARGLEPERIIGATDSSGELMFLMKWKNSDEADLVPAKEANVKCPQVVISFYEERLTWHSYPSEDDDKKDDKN", "assay": "Binding affinity to CBX1 chromodomain (unknown origin) by ITC method"}, "[9]": {"molecular_target": "T6, Chromobox protein homolog 8 (Homo sapiens, UniProt Q9HC52)", "T6 sequence (Q9HC52 whole entry)": "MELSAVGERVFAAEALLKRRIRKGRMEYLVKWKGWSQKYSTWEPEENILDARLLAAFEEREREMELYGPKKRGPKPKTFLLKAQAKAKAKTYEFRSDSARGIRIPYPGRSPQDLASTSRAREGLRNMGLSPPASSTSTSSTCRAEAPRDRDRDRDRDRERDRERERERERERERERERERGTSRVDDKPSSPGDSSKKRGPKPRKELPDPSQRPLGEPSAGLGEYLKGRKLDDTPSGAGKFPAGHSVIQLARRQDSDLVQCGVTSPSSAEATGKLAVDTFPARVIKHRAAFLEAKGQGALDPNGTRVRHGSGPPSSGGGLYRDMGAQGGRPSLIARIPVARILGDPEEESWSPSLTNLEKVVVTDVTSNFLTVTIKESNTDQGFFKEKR", "assay": "Binding affinity to human N-terminal his-tagged CBX8 chromodomain (8 to 61 residues) expressed in Escherichia coli Rosetta BL21(DE3)pLysS by ITC method"}}, "note": "The source made the active and inactive calls. The rule behind the calls is not given here. Square brackets hold non-standard residues; d marks the D form. Peptide text beside a SMILES is read from it. * marks the point of attachment. Benzoyl(4-tBu) = CC(C)(C)c1ccc(C(=O)*)cc1; Lys(Et2) = CCN(CC)CCCC[C@H](N)C(=O)O"}
{"molecule": "CCN(CC)CCCC[C@H](NC(=O)[C@H](CC(C)C)NC(=O)[C@H](C)NC(=O)[C@H](Cc1ccccc1)NC(=O)c1ccc(C(C)(C)C)cc1)C(=O)N[C@@H](CO)C(=O)OC", "note": "({Benzoyl(4-tBu)}-FAL[Lys(Et2)]S-OMe)", "values": [{"measurement": "Kd", "setting": "[1]", "result": 1800, "unit": "nM"}, {"measurement": "Kd", "setting": "[2]", "result": 610, "unit": "nM"}, {"measurement": "Kd", "setting": "[3]", "result": 6300, "unit": "nM"}, {"measurement": "Kd", "setting": "[4]", "result": 910, "unit": "nM"}, {"measurement": "Kd", "setting": "[5]", "result": 850, "unit": "nM"}, {"measurement": "Activity", "setting": "PC-3", "result": "Active"}, {"measurement": "Kd", "setting": "[6]", "result": "> 100000", "unit": "nM"}, {"measurement": "Kd", "setting": "[7]", "result": "> 100000", "unit": "nM"}, {"measurement": "Kd", "setting": "[8]", "result": "> 100000", "unit": "nM"}, {"measurement": "Kd", "setting": "[9]", "result": 1200, "unit": "nM"}]}
